{
  "source": "ChEMBL document CHEMBL1141356",
  "about": "“Derrubone, an inhibitor of the Hsp90 protein folding machinery” (J Nat Prod, 2007)",
  "key": {"[1]": {"assay": "Inhibition of Hsp90 in cell based assay"}, "[2]": {"assay": "Inhibition of Hsp90", "procedure,_shortened": "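Thermally denatured firefly luciferase refolded in rabbit reticulocyte lysate at room temperature. Run in triplicate and repeated at least twice; luminescence read with 10 s integration. IC50 is the concentration that cuts recovery of luciferase activity by 50% versus DMSO. Linearity checked by anti-luciferase Western blot over the time course.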"}, "[3]": {"assay": "Effect on binding of Hsp90 to HR1 relative to control"}, "[4]": {"assay": "Inhibition of ATPase activity of bacterial DnaK at upto 400 uM", "procedure,_shortened": "(§1)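 Intrinsic ATPase measured with purified chaperone (bovine Hsp70 or bacterial DnaK, 1 µM) and 1 mM ATP, 3 h at 37 °C, compound or DMSO. Malachite green-molybdate added, then quenched with 3% sodium citrate; absorbance read at 620 nm. Compound tested up to 400 µM. Result is % of solvent control, mean of triplicates.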"}, "[5]": {"biological_target": "T1, Heat shock protein HSP90 (Homo sapiens, UniProt P07900+P08238)", "assay": "Inhibition of Hsp90 in human MCF7 cells assessed as induction of ERalpha degradation after 36 hrs by Western blot analysis", "format": "cell-based", "procedure,_shortened": "(§2)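 MCF-7 cells grown in DMEM:Ham's F-12 (1:1) with nonessential amino acids, 2 mM L-glutamine, antibiotics and 10% FBS. Seeded at 1 × 10^6 per dish, attached overnight, treated with varying concentrations for 36 h at 37 °C, 5% CO2. Harvested for Western blot of client proteins. Controls were GA 500 nM and DMSO.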"}, "[6]": {"biological_target": "T1, Heat shock protein HSP90", "assay": "Inhibition of Hsp90 in human MCF7 cells assessed as induction of Her2 degradation after 36 hrs by Western blot analysis", "format": "cell-based"}, "[7]": {"biological_target": "T1, Heat shock protein HSP90", "assay": "Inhibition of Hsp90 in human MCF7 cells assessed as induction of Raf degradation after 36 hrs by Western blot analysis", "format": "cell-based", "procedure,_shortened": "as §2"}, "[8]": {"species": "Oryctolagus cuniculus", "assay": "Inhibition of Hsp90-dependent maturation and activation of heme-regulated eIF2-alpha kinase in heme-deficient rabbit reticulocyte lysate at 100 uM"}, "[9]": {"biological_target": "T1, Heat shock protein HSP90", "assay": "Inhibition of Hsp90 in human MCF7 cells assessed as induction of Akt degradation after 36 hrs by Western blot analysis", "format": "cell-based", "procedure,_shortened": "as §2"}, "[10]": {"biological_target": "T1, Heat shock protein HSP90", "assay": "Inhibition of Hsp90 in human SkBr3 cells assessed as induction of Her2 degradation by ELISA", "format": "cell-based", "procedure,_shortened": "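SkBr3 cells seeded at 3000/well, attached overnight, then treated 24 h. Washed with ice-cold PBS/1% Tween and fixed with -20 °C methanol, 10 min at 4 °C. Blocked in 5% BSA/PBST 1 h. Rabbit anti-Her2 (1:500) overnight at 4 °C, then HRP anti-rabbit (1:1000) 2 h at rt; chemiluminescence read. IC50 from three experiments in triplicate.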"}, "[11]": {"species": "Oryctolagus cuniculus", "assay": "Inhibition of Hsp90-dependent luciferase refolding in rabbit reticulocyte at 100 uM after 20 mins"}, "[12]": {"biological_target": "T1, Heat shock protein HSP90", "assay": "Inhibition of Hsp90 in human MCF7 cells assessed as induction of actin degradation after 36 hrs by Western blot analysis", "format": "cell-based", "procedure,_shortened": "as §2"}, "[13]": {"system": "MCF7", "assay": "Antiproliferative activity against human MCF7 cells expressing ERalpha", "format": "functional, cell-based", "procedure,_shortened": "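MCF-7 cells (ERα-positive human breast cancer) grown in 1:1 DMEM:Ham's F-12 with nonessential amino acids, 2 mM L-glutamine, streptomycin, penicillin and 10% FBS at 37 °C, 5% CO2. Antiproliferative IC50 derived from three separate experiments, each run in triplicate.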"}, "[14]": {"system": "SK-BR-3", "assay": "Antiproliferative activity against human SkBr3 cells ERalpha-negative and overexpressing Her2"}, "[15]": {"species": "Oryctolagus cuniculus", "assay": "Inhibition of Hsp90-dependent activation of heme-regulated Eif2-alpha kinase in heme-deficient rabbit reticulocyte lysate at 100 uM"}, "[16]": {"species": "Bos taurus", "assay": "Inhibition of ATPase activity of bovine Hsp70 at upto 400 uM", "procedure,_shortened": "as §1"}},
  "note": "Active and inactive are the calls of the source. The calls are words filed in the database; no cut-off is given here.",
  "data": [
    {"compound": "CO[C@@H]1[C@@H](OC(N)=O)[C@@H](O)[C@H](Oc2ccc3c(O)c(NC(=O)c4ccc(O)c(CC=C(C)C)c4)c(=O)oc3c2C)OC1(C)C", "note": "[NOVOBIOCIN]", "values": [
      {"measurement": "IC50", "setting": "[1]", "result": 500, "unit": "µM"}
    ]},
    {"compound": "C[C@@H]1C[C@H]2O[C@@H]2C=C/C=C/C(=O)Cc2c(Cl)c(O)cc(O)c2C(=O)O1", "note": "[RADICICOL]", "values": [
      {"measurement": "IC50", "setting": "[2]", "result": "< 0.1", "unit": "µM"}
    ]},
    {"compound": "COC1=C2C[C@@H](C)C[C@H](OC)[C@H](O)[C@@H](C)/C=C(\\C)[C@H](OC(N)=O)[C@@H](OC)/C=C\\C=C(/C)C(=O)NC(=CC1=O)C2=O", "note": "(stereo in doubt) [GELDANAMYCIN]", "values": [
      {"measurement": "Activity", "setting": "[3]", "result": 80, "unit": "%"},
      {"measurement": "IC50", "setting": "[2]", "result": "< 0.1", "unit": "µM"}
    ]},
    {"compound": "CC1(C)C=Cc2c(cc3occ(-c4ccc5c(c4)OCO5)c(=O)c3c2O)O1", "values": [
      {"measurement": "Activity", "setting": "[2]", "result": "inactive"}
    ]},
    {"compound": "COc1ccc(-c2c(O)c3c(OC)c4c(cc3oc2=O)OC(C)(C)C=C4)cc1", "values": [
      {"measurement": "Activity", "setting": "[2]", "result": "inactive"}
    ]},
    {"compound": "CC(C)=CCc1c(O)cc2occ(-c3ccc4c(c3)OCO4)c(=O)c2c1O", "note": "[DERRUBONE]", "values": [
      {"measurement": "Activity", "setting": "[4]", "result": "inactive"},
      {"measurement": "Activity", "setting": "[3]", "result": 46, "unit": "%"},
      {"measurement": "Activity", "setting": "[5]", "result": "Active"},
      {"measurement": "Activity", "setting": "[6]", "result": "Active"},
      {"measurement": "Activity", "setting": "[7]", "result": "Active"},
      {"measurement": "Activity", "setting": "[8]", "result": "Active"},
      {"measurement": "Activity", "setting": "[9]", "result": "Active"},
      {"measurement": "IC50", "setting": "[10]", "result": 14, "unit": "µM"},
      {"measurement": "Activity", "setting": "[11]", "result": "Active"},
      {"measurement": "Activity", "setting": "[12]", "result": "Active"},
      {"measurement": "IC50", "setting": "[13]", "result": 9, "unit": "µM"},
      {"measurement": "IC50", "setting": "[2]", "result": 0.23, "unit": "µM"},
      {"measurement": "IC50", "setting": "[14]", "result": 12, "unit": "µM"},
      {"measurement": "Activity", "setting": "[15]", "result": "Active"},
      {"measurement": "Activity", "setting": "[16]", "result": "inactive"}
    ]},
    {"compound": "COc1cc(OC)c2c(OC)c(-c3ccc4c(c3)OCO4)c(=O)oc2c1", "values": [
      {"measurement": "Activity", "setting": "[2]", "result": "inactive"}
    ]},
    {"compound": "COc1cc(OC)c2c(=O)c(-c3ccc4c(c3)OCO4)coc2c1", "values": [
      {"measurement": "Activity", "setting": "[2]", "result": "inactive"}
    ]}
  ]
}
